Measured values from ChEMBL document CHEMBL4270592, “8-Aryl-6-chloro-3-nitro-2-(phenylsulfonylmethyl)imidazo[1,2-a]pyridines as potent antitrypanosomatid molecules bioactivated by type 1 nitroreductases” (Eur J Med Chem, 2018).

Legend:
THP-1 = experiment: Cytotoxicity against human THP1 cells assessed as reduction in cell viability after 72 hrs by MTT assay; assay type: cell-based; settings: thp-1, 72 h
In short: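 THP1 cells in complete RPMI with PMA (final 50 ng/mL) at 10⁶ cells/mL, differentiated 48 h. Compounds in DMSO (final <0.5% v/v) then added for 72 h at 37 °C. MTT (0.5 mg/mL in FCS-free medium) 2 h, formazan dissolved in DMSO, A570 with 630 nm reference. Viability as % of untreated control; CC50 from dose-response curve; doxorubicin positive control.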

[1] = Substrate activity at recombinant type-1 nitroreductase in promastigote stage of Leishmania donovani MHOM/SD/62/1S-CL2D LdBOB assessed as inhibition of parasite growth after 72 hrs by resazurin dye based assay
In short: (§1)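 Clonal L. donovani LdBOB promastigotes grown at 26 °C in modified M199. NTR1 and NTR2 overexpressers kept in nourseothricin 100 µg/mL. Triplicate 10 mL cultures seeded at 5×10^4 parasites/mL with drug for 72 h. Aliquots received 50 µM resazurin, read by fluorescence (ex 528/em 590 nm) after 4 h. Background-corrected 2-parameter fit gave EC50; at least two repeats, mean ± SD.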

Leishmania donovani [2] = experiment: Antileishmanial activity against promastigote stage of Leishmania donovani MHOM/IN/00/DEVI assessed as inhibition of parasite metabolic activity after 72 hrs by MTT assay; assay type: functional, organism-based
In short: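 MHOM/IN/00/DEVI log-phase promastigotes in Schneider's medium with 20% FCS, 2 mM L-glutamine and antibiotics. Seeded at 10⁶ parasites/mL with compounds in DMSO (final <0.5% v/v), in duplicate, 72 h at 27 °C. MTT added for 4 h, stopped with 50% isopropanol–10% SDS, A570 read. IC50 by nonlinear regression, mean of three independent experiments.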

[3] = Selectivity index, ratio of CC50 for human HepG2 cells to IC50 for promastigote stage of Leishmania donovani MHOM/IN/00/DEVI; assay type: toxicity; settings: read-out: Ratio CC50/IC50
[4] = Substrate activity at recombinant nitroreductase 2 in promastigote stage of Leishmania donovani MHOM/SD/62/1S-CL2D LdBOB assessed as inhibition of parasite growth after 72 hrs by resazurin dye based assay; in short: as §1
HepG2 = experiment: Cytotoxicity against human HepG2 cells assessed as reduction in cell viability after 72 hrs by MTT assay; assay type: cell-based; settings: hepg2, 72 h
In short: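 HepG2 cells in RPMI with 10% FCS, L-glutamine and penicillin/streptomycin, 37 °C, 6% CO2. After 24 h, compounds in DMSO (final <0.5% v/v) added for 72 h, in duplicate. Precipitate checked, MTT (0.5 mg/mL) 2 h, formazan dissolved in DMSO, A570 with 630 nm reference. Viability as % of untreated control; CC50 from dose-response curve; doxorubicin positive control.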

[5] = Electrochemical behavior of the compound assessed as redox potential corrected toward normal hydrogen electrode by cyclic voltammetry; assay type: physicochemical
Leishmania donovani [6] = experiment: Antileishmanial activity against intramacrophage amastigote stage of Leishmania donovani infected in human THP1 cells after 120 hrs by Giemsa staining based microscopy; assay type: functional, organism-based; settings: THP-1, 120 h
In short: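 THP-1 cells differentiated with PMA (final 50 ng/mL) for 48 h at 37 °C, 6% CO2. Infected 10:1 with L. donovani promastigotes acidified 24 h at 27 °C in Schneider 20% FCS pH 5.4. After 24 h, compounds added in duplicate (DMSO <0.5% v/v) for 120 h.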

Leishmania infantum = experiment: Antileishmanial activity against axenic amastigote stage of Leishmania infantum assessed as inhibition of parasite metabolic activity after 48 hrs by luciferase reporter gene based luminescence assay; assay type: functional, organism-based
In short: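 L. infantum promastigotes in log phase switched to RPMI 1640 pH 5.4 for 24 h at 24 °C, then 24 h at 37 °C to give axenic amastigotes. Seeded at 2.106 parasites/mL with compounds in DMSO (final <0.5% v/v), in duplicate, 48 h at 37 °C. Wells checked for precipitate, luciferase luminescence read, IC50 by non-linear regression as mean.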

[7] = test system: Trypanosoma brucei brucei; experiment: Antitrypanosomal activity against trypomastigote stage of Trypanosoma brucei brucei AnTat 1.9 assessed as decrease in parasite viability after 69 hrs by Alamar blue assay; assay type: functional, organism-based; settings: AnTat 1.9, 69 h
In short: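 AnTat 1.9 in MEM with Earle's salts plus 0.5 mM mercaptoethanol, 1.5 mM L-cysteine, 0.05 mM bathocuproine sulfate and 20% heat-inactivated horse serum, 37 °C, 5% CO2. Seeded 2000 parasites/100 µL with compounds in DMSO, in duplicate, 69 h, then Alamar Blue for 5 h.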

[8] = Selectivity index, ratio of CC50 for human HepG2 cells to IC50 for axenic amastigote stage of Leishmania infantum; assay type: toxicity; settings: read-out: Ratio CC50/IC50
[9] = Selectivity index, ratio of CC50 for human HepG2 cells to IC50 for trypomastigote stage of Trypanosoma brucei brucei AnTat 1.9; assay type: toxicity; settings: read-out: Ratio CC50/IC50
[10] = Selectivity index, ratio of CC50 for human HepG2 cells to IC50 for intramacrophage amastigote stage of Leishmania donovani infected in human THP1 cells; assay type: toxicity, cell-based; settings: read-out: Ratio CC50/IC50
[11] = Selectivity ratio of IC50 for wild type promastigote stage of Leishmania donovani MHOM/SD/62/1S-CL2D LdBOB to substrate activity at recombinant type-1 nitroreductase in promastigote stage of Leishmania donovani MHOM/SD/62/1S-CL2D LdBOB; assay type: toxicity
In short: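 LdBOB promastigotes grown at 26 °C in modified M199. NTR1- and NTR2-overexpressing lines were kept with 100 µg/mL nourseothricin. Triplicate 10 mL cultures seeded at 5×10^4 parasites/mL with drug for 72 h. Aliquots given 50 µM resazurin, fluorescence (ex 528/em 590 nm) read after 4 h. EC50 from a background-corrected 2-parameter fit; at least two repeats, mean plus SD.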

Leishmania donovani [12] = experiment: Antileishmanial activity against wild type promastigote stage of Leishmania donovani MHOM/SD/62/1S-CL2D LdBOB after 72 hrs by resazurin dye based assay; assay type: functional, organism-based; in short: as §1

SMILES	CC50 (THP-1)	IC50 [1]	IC50 (Leishmania donovani [2])	selectivity ratio [3]	IC50 [4]	CC50 (HepG2)	Activity [5]	IC50 (Leishmania donovani [6])	IC50 (Leishmania infantum)	IC50 [7]	selectivity ratio [8]	selectivity ratio [9]	selectivity ratio [10]	Ratio IC50 [11]	IC50 (Leishmania donovani [12])
O=[N+]([O-])c1c(CS(=O)(=O)c2ccccc2)nc2c(-c3ccncc3)cc(Cl)cn12	> 25000 nM	40 nM	1200 nM	> 41.7	2000 nM	> 50000 nM	-0.64 V	2300 nM	3000 nM	250 nM	> 16.7	> 200	> 21.7	20 to 40	1500 nM
O=[N+]([O-])c1c(CS(=O)(=O)c2ccccc2)nc2c(-c3cccc(CO)c3)cc(Cl)cn12	> 15000 nM	70 nM	1300 nM	> 19.2	1900 nM	> 25000 nM	-0.7 V	> 10000 nM	–	150 nM	> 17.9	> 167	–	20 to 40	1400 nM
